eIF4H inh: inhibitors of RNA binding by human eIF4H; inhibition, % at 35 µM; 290,000 compounds, 0.94% hits; Q15056; eIF4H fluorescence polarization binding assay;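 note: calls also rest on retests at 20 µM and on dose response follow-up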
MLLE-PAM2 inh: inhibitors of microRNA-mediated deadenylation, human PABP1 MLLE binding. P11940. inhibition, % at 20 µM. GST-MLLE / FITC-PAM2 fluorescence polarization. 360,000 compounds, 0.36% hits. AID 588489; in the data active = inhibition above about 35%, passing the limit was not always enough;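 note: plate controls were DMSO wells with GST-MLLE for no effect and wells lacking GST-MLLE protein for full effect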
eIF4E 4G PPI: blocks eIF4E binding to eIF4G; 220,000 compounds, 0.37% hits; TR-FRET eIF4E-eIF4GI(517-606) binding, 2 h; AID 782; inhibition, % at 21.7 µM; P63073+Q04637;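 active = inhibition above about 30%, limit read from the data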;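 note: 0% = full FRET control wells and 100% = background wells lacking eIF4GI fragment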
UBC9 SUMO inh: inhibitors of human SUMOylation (UBC9); P63279; 290,000 compounds, 0.36% hits; AID 2006; inhibition, % at 35 µM; HTRF SUMOylation assay, SAE1/SAE2 + UBC9, in vitro; in the data active = inhibition above about 50%, passing the limit was not always enough; inconclusive = no clear call, values can overlap the other calls
Target sequence (P63279 whole entry, looked up): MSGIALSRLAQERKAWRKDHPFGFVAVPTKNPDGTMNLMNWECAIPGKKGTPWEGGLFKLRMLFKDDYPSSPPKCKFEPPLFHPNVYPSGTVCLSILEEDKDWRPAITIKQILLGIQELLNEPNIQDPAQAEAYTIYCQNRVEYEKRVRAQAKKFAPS
HCV core dimer: blocks dimerization of HCV core protein; AID 1899; inhibition, % at 5 µM; 300,000 compounds, 0.33% hits; TR-FRET GST/Flag-core106 dimerization, 1536-well;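 active = inhibition above the mean of all tested compounds plus 3 SD, set per screening campaign, cut at about 45% in these data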
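test system = GST/Flag-tagged HCV core106 proteins | probe or stimulus = Eu donor and XL665 acceptor anti-tag antibodies | times = compound-protein-antibody incubation 4 h at 22.5 °C | signal = TR-FRET, excitation 340 nm, emission 617 and 671 nm | measure = percent inhibition of core106 dimerization signal | controls = wells lacking GST-core106 and wells with excess unlabelled core106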
PABP polyA inh: blocks human PABP binding to poly(A) RNA | P11940 | fluorescence polarization | calls only at 35 µM | 290,000 compounds, 1% hits | AID 2014;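 note: calls also rest on retests at 20 µM and on dose response follow-up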
Active calls of the source: *; i = inactive; u = inconclusive; x = no result given; + = active, no number; [ ] = remark or other dose. Shown are actives, neighbours in structure and some others; about 1.8% of the full set was active somewhere. Unless noted, the rule behind the calls is not given here.

SMILES	eIF4H inh	MLLE-PAM2 inh	eIF4E 4G PPI	UBC9 SUMO inh	HCV core dimer	PABP polyA inh
Cc1cc2cc(CNC(=O)c3ccc(S(=O)(=O)N4CCOCC4)cc3)ccc2n1C	18.2	46.8*	1.7	-9.2	-61.7	i
O=C(O)CCC1c2cc3c4cc2OC2Oc5cc6c(cc51)C(CCC(=O)O)c1cc5c7cc1OC(O6)c1cc6cc(c1)Oc1cc(cc(C(=O)O)c1)Oc1cc8cc(c1)C(Oc1cc(c(cc1C5CCC(=O)O)C3CCC(=O)O)OC(O4)c1cc(cc(c1)Oc1cc(cc(C(=O)O)c1)O8)Oc1cc(cc(C(=O)O)c1)Oc1cc(cc2c1)Oc1cc(cc(C(=O)O)c1)O6)O7 (stereo not drawn)	x	x	x	x	60.7*	x
COc1ccc2cc3c(N)nn(C(=O)c4cccc([N+](=O)[O-])c4)c3nc2c1	10.5	-47.3	17.6	5.1	58.3*	i
O=C1CCCCC1Sc1nnc(Cc2cccs2)n1CCc1ccccc1 (stereo not drawn)	3.4	-52.9	-3.2	22.7	51.3*	i
CC(/C=C1\SC(=S)N(CCC(=O)Nc2ccccc2O)C1=O)=C\c1ccccc1	50.6	-50.6	x	16.0	7.3	+
Cc1cc(C)n(NC(=S)NC2CCCC2)c(=O)c1C#N	-2.2	44.9*	-6.6	5.8	-7.9	i
Nc1nonc1-n1nnc(C(=O)N/N=C/c2ccoc2)c1-c1ccccc1	-9.8	-4.5	x	4.7	-4.5	i
O=C(Nc1ccccc1Cl)c1ccc2nccnc2c1	-2.0	4.2	x	12.0	3.9	i
O=C(O)CN1C(=O)/C(=C/c2ccc(SCc3ccccc3)o2)SC1=S	59.6*	-122.8	11.6	x	x	+
Cc1ccc(S(=O)(=O)CCC(=O)NC2CCCCC2)cc1	x	-53.0	x	x	x	x
CC(NC(=O)c1cccs1)C(S)c1ccccc1 (stereo not drawn)	-11.0	43.4*	x	2.4	14.0	i
CC(C)NC(=O)c1ccc(CN2CCC(Cc3ccccc3)CC2)cc1	7.5	3.4	x	-2.6	-8.6	i
COc1cc2c(C#N)c(N3CCCCC3)nc(N)c2c(N)n1	90.9*	-12.4	-6.2	90.7	18.7	+
C/C(=N\NC(=O)c1cc2ccccc2cc1O)c1ccccn1	x	-9.8	x	x	-0.3	x
S=C1NCN(Cc2ccco2)CN1	4.5	-124.7	-4.9	5.9	-0.4	i
S=C(NNc1cccc(Cl)c1)NC1CCCCC1	3.3	-83.3	-2.1	21.1	2.1	+
CCC(CC)C(=O)Nc1cc([N+](=O)[O-])ccc1Cl	-2.6	1.9	3.4	6.3	4.3	+
COC(=O)C1=C(O)/C(=C\c2sccc2C)N=C1C	64.7*	1.4	1.5	-24.2	-22.9	+
CCc1cc[n+](C2=C([O-])c3ccccc3C(=O)/C2=N\S(=O)(=O)c2cccs2)cc1	10.6	-36.0	2.6	59.2*	26.4	i
CSc1ccc(Cl)c(C(=O)NCCCn2ccnc2)c1	8.0	-1.5	x	12.8	1.3	i
Cc1cc(-c2ccccc2)[nH]c(=O)c1C#N	4.9	9.4	4.1	16.4	-1.9	i
CCCCCC(=O)NNC(=S)NC(=O)c1ccc([N+](=O)[O-])cc1	62.0	39.4*	-2.9	-11.5	4.2	i
Cc1ccc(C(=O)NC(C)c2ccc(-n3ccnc3)cc2)o1 (stereo not drawn)	x	6.1	x	x	-1.5	x
COc1ccc(C2=NN(c3nc(-c4ccccc4)c(CC(=O)O)s3)C(c3ccco3)C2)cc1 (stereo not drawn)	20.3	-77.7	2.5	20.7	86.9*	i
O=C(NNC(=S)NC(=O)c1ccccc1)c1ccc([N+](=O)[O-])cc1	-0.4	29.8	x	-6.1	-9.2	i
SMILES	eIF4H inh	MLLE-PAM2 inh	eIF4E 4G PPI	UBC9 SUMO inh	HCV core dimer	PABP polyA inh
COc1cc(C(=S)N2CCC(C)CC2)ccc1O	5.5	40.0*	1.4	-9.2	-3.2	i
CC(Cc1c[nH]c2ccccc12)C(=O)O (stereo not drawn)	108.4	-2.5	9.9	2.6	-26.1	+
Cc1cc(N2Cc3ccccc3C2)ccc1C=O	-10.3	-2.1	x	8.0	47.8*	i
CC(C)C(NC(=O)c1ccc(C(C)(C)C)cc1)C(=O)Nc1cccc(S(N)(=O)=O)c1 (stereo not drawn)	-3.3	-5.8	1.5	-35.9	3.2	i
O=c1c2c([N+](=O)[O-])cc([N+](=O)[O-])cc2sn1-c1ccc(Br)cc1	-0.8	2.8	33.2*[fluorescence artefact?]	20.7	-11.5	i
O=C(C[n+]1cccc2ccccc21)c1ccc([N+](=O)[O-])cc1	7.7	3.8	3.8	12.2	11.3	i
O=C(CSc1nc2sccc2c(=O)[nH]1)N1CCN(c2ccccc2)CC1	61.5	-86.4	x	13.8	33.5	+
O=C(N/N=C/c1cn(Cc2ccccc2)c2ccccc12)c1cc(O)cc(O)c1	61.5*	-5.2	x	11.5	x	i
Clc1ccc(OCCCCSc2ncccn2)cc1	127.2	38.3*	1.4	-8.5	-5.3	i
O=C(CCN1C(=O)/C(=C\c2ccco2)SC1=S)Nc1ccc(C(=O)O)c(O)c1	x	-7.5	x	x	4.0	x
CCc1cc(=O)oc2c3c(cc(OCC(=O)NCc4ccccn4)c12)OC(C)(C)CC3	-15.1	15.4	x	39.2	-1.4	i
O=C(O)c1cc(N=Nc2c(O)ccc3ccccc23)cc(C(=O)O)c1	-7.0	-39.8	1.8	16.6	x	i
COc1ccc(C)cc1NC(=O)c1c([N+](=O)[O-])cnn1C	3.6	-5.7	x	7.5	3.0	i
CC(=O)Nc1ccc(SCC(=O)c2cc(C)n(-c3ccccc3F)c2C)cc1	1.9	40.3*	-1.1	5.6	-1.8	i
CC(=O)c1ccc(NC(=O)CN2C(=O)/C(=C/C=C/c3ccccc3)SC2=S)cc1	-2.6	0.3	-6.1	38.3	65.0*	i
Cc1ccccc1NC(=O)c1ccc(N/N=C/c2ccccc2O)c([N+](=O)[O-])c1	-9.1	-5.3	-24.4	57.0*	3.1	i
Cc1ccc(C)c(S(=O)(=O)NCC(=O)OCC(=O)Nc2sccc2C(N)=O)c1	x	-0.4	x	x	x	x
N#CC1=C(N)C2=CCCC[C@H]2[C@H](c2ccccc2)C1(C#N)C#N	89.4*	6.5	-2.4	8.1	0.8	+
COc1ccc(-c2ccc(-c3noc(-c4cccs4)n3)c(OC)n2)cc1	29.2*	-47.1	-33.7	8.2	16.1	+
Cc1ccccc1-c1nnnn1C1CCS(=O)(=O)C1 (stereo not drawn)	-11.1	14.9	1.2	11.0	8.8	i
O=C(CCS(=O)(=O)c1ccc(Br)cc1)NCc1ccc(F)cc1	87.2*	6.4	x	8.0	-120.9	i
S=c1[nH]nc(-c2cc(-c3ccccc3)n[nH]2)n1/N=C/C=C/c1ccco1	101.5*	3.5	4.8	48.3	27.8	+
CCCn1c(=C(C#N)C#N)s/c(=C2\C=Cc3ccccc3N2CC)c1=O	1.9	40.5*	-1.9	0.6	x	i
O=C(Nn1cnnc1)c1cc(Br)ccc1Cl	-18.2	5.1	x	5.4	2.1	i

Source: PubChem (several laboratories)
